Experiments:
[1] = target: T1, NADPH oxidase 2 (Homo sapiens, UniProt P04839); test: Inhibition of full length human NOX2 transfected in COS 22 cells assessed as inhibition of Phorbol 12-myristate 13-acetate-stimulated ROS generation by measuring H2O2 production by fluorescence assay in presence of superoxide dismutase; assay type: cell-based; details: read-out: IC50
T1 sequence (P04839 whole entry): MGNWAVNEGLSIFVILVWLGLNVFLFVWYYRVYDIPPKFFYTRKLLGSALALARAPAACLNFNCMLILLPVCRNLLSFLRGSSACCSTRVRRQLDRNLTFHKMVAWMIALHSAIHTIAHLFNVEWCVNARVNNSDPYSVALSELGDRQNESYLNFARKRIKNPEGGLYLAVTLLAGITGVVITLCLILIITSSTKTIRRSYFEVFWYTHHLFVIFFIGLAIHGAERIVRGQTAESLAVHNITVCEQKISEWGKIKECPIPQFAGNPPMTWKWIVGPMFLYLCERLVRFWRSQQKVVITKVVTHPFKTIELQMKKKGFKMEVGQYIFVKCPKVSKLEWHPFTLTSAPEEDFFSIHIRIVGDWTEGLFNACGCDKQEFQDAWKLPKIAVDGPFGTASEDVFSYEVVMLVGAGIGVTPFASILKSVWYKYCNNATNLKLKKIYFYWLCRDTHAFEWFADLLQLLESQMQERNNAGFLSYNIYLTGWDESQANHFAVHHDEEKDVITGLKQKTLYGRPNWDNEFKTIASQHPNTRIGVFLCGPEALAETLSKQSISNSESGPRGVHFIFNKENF
In short: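 Intact COS-Nox2 cells in Hepes pH 7.4 buffer with 0.1 mM Amplex Red, 0.32 U/ml HRP and 150 U/mL SOD, drug 15 min at 37 °C; started with 5 µM PMA; fluorescence monitored 1 h at 37 °C; rate as RFU/min minus unstimulated cells; % of vehicle control.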

[2] = target: T2, NADPH oxidase 5 (Homo sapiens, UniProt Q96PH1); test: Inhibition of full length human NOX5 transfected in HEK cells assessed as inhibition of ionomycin-stimulated ROS generation by chemiluminescence assay; assay type: cell-based, HEK293
T2 sequence (Q96PH1 whole entry): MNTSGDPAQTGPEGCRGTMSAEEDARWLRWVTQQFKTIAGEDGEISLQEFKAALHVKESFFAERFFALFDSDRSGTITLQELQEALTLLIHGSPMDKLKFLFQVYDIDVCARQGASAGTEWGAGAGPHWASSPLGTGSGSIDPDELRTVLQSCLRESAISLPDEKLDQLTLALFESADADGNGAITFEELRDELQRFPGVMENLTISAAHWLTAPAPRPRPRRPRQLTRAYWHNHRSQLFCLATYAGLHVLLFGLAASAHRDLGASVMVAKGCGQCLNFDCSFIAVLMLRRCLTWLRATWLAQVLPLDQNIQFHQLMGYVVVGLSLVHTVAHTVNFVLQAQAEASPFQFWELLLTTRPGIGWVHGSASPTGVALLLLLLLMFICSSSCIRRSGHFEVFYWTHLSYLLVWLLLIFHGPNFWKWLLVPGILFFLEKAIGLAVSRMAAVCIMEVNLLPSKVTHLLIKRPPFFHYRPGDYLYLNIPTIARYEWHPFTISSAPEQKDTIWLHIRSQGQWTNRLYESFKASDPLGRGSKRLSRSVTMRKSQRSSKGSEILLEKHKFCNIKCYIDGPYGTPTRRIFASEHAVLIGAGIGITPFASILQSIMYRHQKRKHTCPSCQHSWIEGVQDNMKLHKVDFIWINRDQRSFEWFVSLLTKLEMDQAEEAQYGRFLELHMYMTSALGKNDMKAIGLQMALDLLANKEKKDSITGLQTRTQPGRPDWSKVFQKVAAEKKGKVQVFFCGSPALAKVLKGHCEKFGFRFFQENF
In short: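 HEK-Nox5 cells at 5 × 10⁴ cells/well in OPTIMEM, 10 min at 37 °C in PBS with L-012, then stimulated with 1 µM PMA/0.1 µM ionomycin; luminescence over time; SOD 150 U/mL used to confirm superoxide specificity. IC50 by three-parameter fit, Hill slope 1, top/bottom fixed 100/0.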

[3] = target: Xanthine dehydrogenase/oxidase (Bos taurus, UniProt P80457); test: Inhibition of bovine milk xanthine oxidase assessed as hypoxanthine-stimulated ROS generation by measuring H2O2 production at 25 to 50 uM by fluorescence assay; details: cattle
Sequence of Xanthine dehydrogenase/oxidase (P80457 whole entry): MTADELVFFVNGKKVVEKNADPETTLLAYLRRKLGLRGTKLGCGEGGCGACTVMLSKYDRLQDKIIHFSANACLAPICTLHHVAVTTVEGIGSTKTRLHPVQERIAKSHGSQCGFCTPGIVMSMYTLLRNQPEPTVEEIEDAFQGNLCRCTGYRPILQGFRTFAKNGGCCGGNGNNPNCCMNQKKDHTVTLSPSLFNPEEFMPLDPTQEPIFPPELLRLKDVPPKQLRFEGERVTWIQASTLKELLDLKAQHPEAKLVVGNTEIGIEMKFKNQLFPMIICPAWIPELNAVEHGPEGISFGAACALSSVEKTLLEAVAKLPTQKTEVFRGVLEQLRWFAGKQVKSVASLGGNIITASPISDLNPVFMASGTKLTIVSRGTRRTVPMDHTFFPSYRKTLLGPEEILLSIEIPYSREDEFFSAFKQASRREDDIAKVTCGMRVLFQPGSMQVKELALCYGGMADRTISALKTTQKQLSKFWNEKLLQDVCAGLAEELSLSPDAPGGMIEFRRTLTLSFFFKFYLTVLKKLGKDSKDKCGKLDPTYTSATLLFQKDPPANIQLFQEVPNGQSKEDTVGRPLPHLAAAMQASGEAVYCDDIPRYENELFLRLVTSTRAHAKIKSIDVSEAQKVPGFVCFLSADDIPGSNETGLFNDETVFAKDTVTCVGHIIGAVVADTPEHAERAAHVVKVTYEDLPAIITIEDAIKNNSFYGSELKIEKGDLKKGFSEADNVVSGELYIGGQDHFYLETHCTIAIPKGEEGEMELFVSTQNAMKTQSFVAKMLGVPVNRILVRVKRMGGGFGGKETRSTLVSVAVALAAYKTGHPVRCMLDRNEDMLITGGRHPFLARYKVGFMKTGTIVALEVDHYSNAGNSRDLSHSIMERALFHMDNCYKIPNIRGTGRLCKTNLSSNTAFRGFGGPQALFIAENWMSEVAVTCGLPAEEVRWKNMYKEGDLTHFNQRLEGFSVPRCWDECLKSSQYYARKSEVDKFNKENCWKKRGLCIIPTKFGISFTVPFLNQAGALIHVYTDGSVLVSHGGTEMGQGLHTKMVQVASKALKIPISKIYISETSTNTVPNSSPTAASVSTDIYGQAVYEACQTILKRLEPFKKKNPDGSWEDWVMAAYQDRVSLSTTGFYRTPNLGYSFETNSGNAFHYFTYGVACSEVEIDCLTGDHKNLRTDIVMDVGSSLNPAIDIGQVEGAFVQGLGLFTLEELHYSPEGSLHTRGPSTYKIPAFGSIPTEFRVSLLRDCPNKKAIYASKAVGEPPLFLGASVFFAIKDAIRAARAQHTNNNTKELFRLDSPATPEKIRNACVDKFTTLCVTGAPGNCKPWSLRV

Question: What does the source list for `C=C(C)C[C@@H]1N[C@H]2CC(C)(C)[C@@H]1c1c(Br)cccc12` (racemic)?
Answer: IC50 [1]: 40 µM; IC50 [2]: 20 µM; inhibition (INH) [3]: Not Active
